Measurements pooled from the literature.
Protocols differ between the studies behind these lines.
CDK16: Cyclin-dependent kinase 16 (CDK16, Homo sapiens, UniProt Q00536)
CDK16 with cyclin Y: Cyclin-dependent kinase 16, with cyclin Y (CDK16, Homo sapiens, UniProt Q00536)

For CN([C@@H]1CCc2c(CC(=O)O)c3cc(S(C)(=O)=O)ccc3n2C1)S(=O)(=O)c1ccc(F)cc1, the remaining binding was 84% (CDK16; cell-free assay; competition with immobilised ligand; 1 µM).
Nc1ncnc2occ(-c3ccc(NC(=O)Nc4cc(C(F)(F)F)ccc4F)cc3)c12 has a remaining signal of 0.15% (CDK16; cell-free assay; inhibitor; 20 µM).
Cn1c2c(c3ccccc31)C(C#N)C(C)(C)NC2=O (stereo not drawn) gave a ΔTm of 0.2 °C (CDK16; thermal stability; DSF; 10 µM).
COc1cccc2c(NCc3ccccc3)nc(-n3c(N)nc4ccccc43)nc12 gave an inhibition of -2.7% (CDK16; target engagement in cells; inhibitor; chemoproteomics; 20 mM).
The remaining activity of CC(C)(C)c1nc(-c2cccc(NS(=O)(=O)c3c(F)cccc3F)c2F)c(-c2ccnc(N)n2)s1 is reported as 53% (CDK16 with cyclin Y; enzyme activity; inhibitor; radiometric; 1 µM).
With Nc1cnc(N2CCc3cc(S(=O)(=O)Nc4c(F)cc(Cl)cc4F)cc(N4CCCC4=O)c32)nc1 the remaining binding was 98% (CDK16; cell-free assay; competition with immobilised ligand; 1 µM).
The ΔTm of Cn1c2c(c3ccc(Cl)c(Cl)c31)C(C#N)C1(CCCCC1)NC2=O (racemic) is reported as 0.6 °C (CDK16; thermal stability; DSF; 10 µM).
The remaining activity of Cc1ccc(C(=O)Nc2ccc(CN3CCN(C)CC3)c(C(F)(F)F)c2)cc1C#Cc1cnc2cccnn12 is reported as 77% (CDK16; enzyme activity; inhibitor; 23.5 nM).
CO[C@@H](C)c1c(Nc2ccc([C@@H](N(C)C(=O)C3CCS(=O)(=O)CC3)C(F)(F)F)cc2)cnc2cc(Cl)nn12 has a remaining binding of 72% (CDK16; cell-free assay; competition with immobilised ligand; 1 µM).
With O=C(CSc1nc2nccnc2c(=O)n1CCc1ccccc1)Nc1nccs1 the inhibition was -7% (CDK16 with cyclin Y; enzyme activity; inhibitor; 10 µM).
With N#CC1c2c([nH]c3c(Cl)c(Cl)ccc23)C(=O)NC12CCCCC2 (racemic) the ΔTm was 0.9 °C (CDK16; thermal stability; DSF; 10 µM).
For CCCOc1ccc([C@H]2[C@H](C(=O)O)[C@@H](c3ccc4c(c3)OCO4)CN2CC(=O)Nc2c(CC)cccc2CC)cc1, the remaining binding was 77% (CDK16; cell-free assay; competition with immobilised ligand; 1 µM).
